Assay results reported in ChEMBL document CHEMBL3804788, “The design of 8-hydroxyquinoline tetracyclic lactams as HIV-1 integrase strand transfer inhibitors” (Eur J Med Chem, 2016).
In brackets after ≈: the same amount, converted by molar mass.

Key:
[1] = Cytotoxicity against human CIP4 cells; assay type: cell-based
[2] = tested on: Human immunodeficiency virus type 1 integrase (Human immunodeficiency virus 1), Q7ZJM1 [Q148K]; test: (§1) Inhibition of pseudotype HIV1 integrase Q148K mutant strand transfer activity in HIV1 infected human CIP4 cells assessed as ratio of IC50 for pseudotype HIV1 integrase Q148K mutant strand transfer activity to IC50 for pseudotype HIV1 integrase strand transfer activity after 2 days by luciferase reporter gene assay; assay type: cell-based
[3] = tested on: Human immunodeficiency virus type 1 integrase (Human immunodeficiency virus 1), Q7ZJM1 [G140S,Q148H]; test: as §1, with “G140S/Q148H double” for “Q148K”; assay type: cell-based
[4] = biological target: Human immunodeficiency virus type 1 integrase (Human immunodeficiency virus 1) (UniProt Q7ZJM1); test: Ratio of IC50 for pseudotype HIV1 integrase strand transfer activity in presence of 40% human serum albumin to IC50 for pseudotype HIV1 integrase strand transfer activity
How it was run: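 Single-round assay with a self-inactivating pseudotyped HIV (PHIV) lentiviral luciferase vector. CIP4 cells (2 × 10^4/well) were infected with enough PHIV to give about 50,000 relative light units. Cells were incubated 2 days with compound at varying concentrations, with or without 40% human serum albumin. Infection was read as luciferase luminescence (Steady-Glo). Serum shift is the IC50 with albumin divided by the IC50 without.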

[5] = Half life in Sprague-Dawley rat at 1 mg/kg, iv or 5 mg/kg, po by LC-MS/MS analysis; assay type: ADME, organism-based; conditions: in vivo
[6] = tested on: Canis familiaris; test: Total clearance in iv or po dosed beagle dog after 24 hrs by LC-MS/MS analysis relative to hepatic blood flow; assay type: ADME, organism-based, Canis lupus familiaris, Liver; conditions: in vivo
[7] = tested on: Rattus norvegicus; test: Total clearance in Sprague-Dawley rat at 1 mg/kg, iv or 5 mg/kg, po after 24 hrs by LC-MS/MS analysis relative to hepatic blood flow; assay type: ADME, organism-based, Liver; conditions: in vivo
[8] = Total clearance in Sprague-Dawley rat at 1 mg/kg, iv or 5 mg/kg, po after 24 hrs by LC-MS/MS analysis; assay type: ADME, organism-based; conditions: in vivo
[9] = Total clearance in iv or po dosed beagle dog after 24 hrs by LC-MS/MS analysis; assay type: ADME, organism-based, Canis lupus familiaris; conditions: in vivo
[10] = Half life in iv or po dosed beagle dog by LC-MS/MS analysis; assay type: ADME, organism-based, Canis lupus familiaris; conditions: in vivo
[11] = Oral bioavailability in beagle dog after 24 hrs by LC-MS/MS analysis; assay type: ADME, organism-based, Canis lupus familiaris; conditions: in vivo
[12] = Intrinsic aqueous solubility of compound by chemiluminescent nitrogen detection method; assay type: physicochemical; conditions: buffer
[13] = Apparent permeability of compound; assay type: physicochemical; conditions: not told
[14] = Oral bioavailability in Sprague-Dawley rat at 5 mg/kg after 24 hrs by LC-MS/MS analysis; assay type: ADME, organism-based; conditions: in vivo

Row | SMILES | CC50 [1] [µM] | Ratio IC50 [2] | Ratio IC50 [3] | also measured
1 | NC(=O)c1c2c(c(O)c3ncc(Cc4cccc(Cl)c4F)cc13)C(=O)N1CCCC[C@@H]21 | 5.18 | 0.1 | 3.7 | –
2 | NC(=O)c1c2c(c(O)c3ncc(Cc4cccc(Cl)c4F)cc13)C(=O)N1CCC[C@@H]1C2 | 21.1 | 0.6 | 0.4 | –
3 | N#Cc1c2c(c(O)c3ncc(Cc4cccc(Cl)c4F)cc13)C(=O)N1CCC[C@@H]1C2 | 12.8 | 0.8 | 1.5 | –
4 | O=C1c2c(cc3cc(Cc4cccc(Cl)c4F)cnc3c2O)CN2CCCN12 | – | 0.4 | 2.3 | Ratio IC50 [4]: 9
5 | Cn1c(=O)c(C(=O)NCCO)c(O)c2ncc(Cc3ccc(F)cc3)cc21 | – | 40 | – | –
6 | NC(=O)c1c2c(c(O)c3ncc(Cc4cccc(Cl)c4F)cc13)C(=O)N1CCC[C@H]1C2 | 36.8 | 0.6 | 2.6 | –
7 | N#Cc1c2c(c(O)c3ncc(Cc4cccc(Cl)c4F)cc13)C(=O)N1CCC[C@@H]21 | 1.83 | 31 | 131 | –
8 | N#Cc1c2c(c(O)c3ncc(Cc4cccc(Cl)c4F)cc13)C(=O)N1CCCC[C@@H]21 | 3.36 | 17 | 93 | –
9 | O=C(NCc1ccc(F)cc1)c1cn2c(c(O)c1=O)C(=O)N1CCCO[C@H]1C2 | – | 2.4 | – | –
10 | N#Cc1c2c(c(O)c3ncc(Cc4cccc(Cl)c4F)cc13)C(=O)N1CCCC[C@H]21 | 7.05 | 8.8 | 17 | –
11 | N#Cc1c2c(c(O)c3ncc(Cc4cccc(Cl)c4F)cc13)C(=O)N1CCC[C@H]1C2 | 50 | 1.4 | 2.8 | –
12 | NC(=O)c1c2c(c(O)c3ncc(Cc4cccc(Cl)c4F)cc13)C(=O)N1CCCC[C@H]21 | 24.4 | 1.4 | 2.8 | half-life [5]: 7.2 h; CL [6]: 5%; CL [7]: 2%; clearance [8]: 1.4 mL/min/kg; clearance [9]: 2.8 mL/min/kg; half-life [10]: 11.8 h; bioavailability [11]: 14%; solubility [12]: 25 µM (≈ 11 µg/mL); Papp [13]: 6 ×10⁻⁶ cm/s; bioavailability [14]: 2%
13 | N#Cc1c2c(c(O)c3ncc(Cc4cccc(Cl)c4F)cc13)C(=O)N1CCC[C@H]21 | 7.27 | 216 | 456 | –
14 | N#Cc1c2c(c(O)c3ncc(Cc4cccc(Cl)c4F)cc13)C(=O)N1CCCN1C2 | – | 1.3 | 8 | Ratio IC50 [4]: 188
